Activity calls are given as the source filed them. The rule behind the calls is not given here.
How the values were obtained:
[1] = target: T1, Neuronal acetylcholine receptor; alpha4/beta2 (Homo sapiens, UniProt P17787+P43681); assay: Activation of human alpha4beta2 nAChR assessed as potentiation of submaximal response to […] relative to maximal nicotine response; type: protein-complex assay
Summary of the method: (§1)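 Fluorescence-based functional assay; compounds first screened at 10 µM for increase of the fluorescent response to an EC₁₂ concentration of nicotine, actives then run dose–response; EC₅₀ and peak response recorded, efficacy expressed as % of maximal nicotine response; average of n ≥ 2.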

[2] = target: T1, Neuronal acetylcholine receptor; alpha4/beta2; assay: Activation of human alpha4beta2 nAChR assessed as potentiation of submaximal response to nicotine induced current; summary of the method: as §1
[3] = Plasma concentration in Sprague-Dawley rat at 5 mg/kg, ip after 1 hr; type: ADME, organism-based; design: dose 5 mg/kg, route intraperitoneal
Summary of the method: (§2)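 Rats dosed ip at 5 mg/kg in DMSO; sacrificed at 1 h; plasma, brain and CSF collected and drug concentrations measured.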

[4] = Drug level in Sprague-Dawley rat CSF at 5 mg/kg, ip after 1 hr; type: ADME, organism-based, Cerebrospinal fluid; design: dose 5 mg/kg, route intraperitoneal; settings: read-out: Drug uptake; summary of the method: as §2
[5] = Drug level in Sprague-Dawley rat brain at 5 mg/kg, ip after 1 hr; type: ADME, organism-based; design: dose 5 mg/kg, route intraperitoneal; settings: read-out: Drug uptake; summary of the method: as §2
[6] = target: Neuronal acetylcholine receptor; alpha3/beta2 (Homo sapiens, UniProt P17787+P32297); assay: Activation of human alpha3beta2 nAChR assessed as potentiation of submaximal response to nicotine induced current; summary of the method: as §1
Sequence of Neuronal acetylcholine receptor; alpha3/beta2 (P17787 whole entry): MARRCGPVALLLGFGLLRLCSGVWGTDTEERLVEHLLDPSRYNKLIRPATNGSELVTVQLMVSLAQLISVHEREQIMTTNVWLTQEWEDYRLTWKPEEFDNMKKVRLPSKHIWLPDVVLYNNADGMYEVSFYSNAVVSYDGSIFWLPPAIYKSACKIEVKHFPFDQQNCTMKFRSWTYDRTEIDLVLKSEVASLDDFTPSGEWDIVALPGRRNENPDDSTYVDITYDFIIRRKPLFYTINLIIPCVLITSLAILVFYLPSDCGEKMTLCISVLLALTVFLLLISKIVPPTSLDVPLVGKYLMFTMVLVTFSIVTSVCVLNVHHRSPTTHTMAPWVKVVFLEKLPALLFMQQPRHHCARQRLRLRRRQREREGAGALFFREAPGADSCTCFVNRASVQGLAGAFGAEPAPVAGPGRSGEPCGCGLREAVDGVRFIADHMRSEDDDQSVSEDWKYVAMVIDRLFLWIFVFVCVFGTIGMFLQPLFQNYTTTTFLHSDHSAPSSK
Sequence of Neuronal acetylcholine receptor; alpha3/beta2 (P32297 whole entry): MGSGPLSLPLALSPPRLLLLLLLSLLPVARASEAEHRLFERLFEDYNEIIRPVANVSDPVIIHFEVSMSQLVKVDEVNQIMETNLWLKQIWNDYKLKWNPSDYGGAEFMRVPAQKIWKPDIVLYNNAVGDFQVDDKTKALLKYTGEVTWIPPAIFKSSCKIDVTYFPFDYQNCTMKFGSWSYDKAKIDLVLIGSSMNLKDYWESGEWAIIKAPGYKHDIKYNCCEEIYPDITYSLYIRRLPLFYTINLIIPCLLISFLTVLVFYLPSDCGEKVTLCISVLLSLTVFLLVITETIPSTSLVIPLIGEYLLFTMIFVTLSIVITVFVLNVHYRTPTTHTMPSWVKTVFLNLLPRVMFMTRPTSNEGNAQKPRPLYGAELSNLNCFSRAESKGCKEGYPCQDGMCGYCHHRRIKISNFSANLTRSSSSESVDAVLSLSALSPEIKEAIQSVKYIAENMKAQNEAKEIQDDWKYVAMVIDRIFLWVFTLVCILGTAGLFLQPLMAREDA

[7] = target: Neuronal acetylcholine receptor; alpha3/beta4 (Homo sapiens, UniProt P30926+P32297); assay: Activation of human alpha3beta4 nAChR assessed as potentiation of submaximal response to nicotine induced current; type: protein-complex assay; summary of the method: as §1
Sequence of Neuronal acetylcholine receptor; alpha3/beta4 (P30926 whole entry): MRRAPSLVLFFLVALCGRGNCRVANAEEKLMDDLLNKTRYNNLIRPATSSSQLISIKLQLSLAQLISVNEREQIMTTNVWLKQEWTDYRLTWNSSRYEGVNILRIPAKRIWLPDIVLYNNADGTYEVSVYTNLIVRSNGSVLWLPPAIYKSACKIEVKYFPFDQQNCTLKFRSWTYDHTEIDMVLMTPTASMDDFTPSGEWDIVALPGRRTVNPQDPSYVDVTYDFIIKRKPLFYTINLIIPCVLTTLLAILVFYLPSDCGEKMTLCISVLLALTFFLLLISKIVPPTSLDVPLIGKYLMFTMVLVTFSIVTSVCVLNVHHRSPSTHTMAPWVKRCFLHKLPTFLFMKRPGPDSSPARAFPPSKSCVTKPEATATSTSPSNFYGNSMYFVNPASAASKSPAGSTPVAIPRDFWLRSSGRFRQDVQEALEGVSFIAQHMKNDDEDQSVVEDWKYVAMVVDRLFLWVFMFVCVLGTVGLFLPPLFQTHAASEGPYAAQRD
Sequence of Neuronal acetylcholine receptor; alpha3/beta4 (P32297 whole entry): as the sequence (P32297 whole entry) above

[8] = tested on: MDR1; assay: Permeability efflux ratio in MDR1 expressing pig LLC-PK1 cells; type: ADME, cell-based, Sus scrofa
[9] = target: Neuronal acetylcholine receptor subunit alpha-7 (Homo sapiens, UniProt P36544); assay: Activation of human alpha7 nAChR assessed as potentiation of submaximal response to nicotine induced current
Sequence of Neuronal acetylcholine receptor subunit alpha-7 (P36544 whole entry): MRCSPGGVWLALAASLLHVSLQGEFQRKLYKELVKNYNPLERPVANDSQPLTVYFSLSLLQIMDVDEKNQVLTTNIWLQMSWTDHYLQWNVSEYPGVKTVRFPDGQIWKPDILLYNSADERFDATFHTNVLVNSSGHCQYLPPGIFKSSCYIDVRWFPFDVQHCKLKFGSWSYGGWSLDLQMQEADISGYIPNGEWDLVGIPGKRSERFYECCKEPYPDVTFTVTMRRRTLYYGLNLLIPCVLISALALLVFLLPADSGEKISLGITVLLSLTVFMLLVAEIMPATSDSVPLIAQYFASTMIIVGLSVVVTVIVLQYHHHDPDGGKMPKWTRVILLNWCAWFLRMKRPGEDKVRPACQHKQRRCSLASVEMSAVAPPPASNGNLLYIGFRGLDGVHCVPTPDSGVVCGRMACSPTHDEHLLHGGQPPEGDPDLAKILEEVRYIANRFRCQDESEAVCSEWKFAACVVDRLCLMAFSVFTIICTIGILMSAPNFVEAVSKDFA

[10] = target: Neuronal acetylcholine receptor; alpha4/beta2 (Rattus norvegicus, UniProt P09483+P12390); assay: Activation of rat alpha4beta2 nAChR by fluorescence assay; type: protein-complex assay
Sequence of Neuronal acetylcholine receptor; alpha4/beta2 (Rattus norvegicus, UniProt P09483+P12390) (P09483 whole entry): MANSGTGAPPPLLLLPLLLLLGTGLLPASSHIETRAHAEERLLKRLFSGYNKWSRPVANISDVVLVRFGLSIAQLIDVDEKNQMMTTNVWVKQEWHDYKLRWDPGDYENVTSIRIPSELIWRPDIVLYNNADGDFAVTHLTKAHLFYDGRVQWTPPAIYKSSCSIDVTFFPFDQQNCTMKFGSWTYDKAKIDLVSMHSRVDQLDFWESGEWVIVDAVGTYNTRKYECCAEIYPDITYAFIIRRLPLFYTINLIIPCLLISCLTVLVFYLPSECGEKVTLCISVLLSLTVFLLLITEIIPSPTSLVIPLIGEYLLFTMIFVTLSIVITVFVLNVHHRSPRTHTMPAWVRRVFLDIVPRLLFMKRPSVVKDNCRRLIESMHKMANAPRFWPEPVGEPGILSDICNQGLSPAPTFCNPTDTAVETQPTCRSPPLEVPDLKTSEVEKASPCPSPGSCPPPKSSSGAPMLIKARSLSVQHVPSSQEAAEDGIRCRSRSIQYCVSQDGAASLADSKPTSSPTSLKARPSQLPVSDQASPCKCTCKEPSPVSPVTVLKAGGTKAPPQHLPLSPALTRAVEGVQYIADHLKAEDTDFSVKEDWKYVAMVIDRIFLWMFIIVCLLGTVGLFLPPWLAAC
Sequence of Neuronal acetylcholine receptor; alpha4/beta2 (Rattus norvegicus, UniProt P09483+P12390) (P12390 whole entry): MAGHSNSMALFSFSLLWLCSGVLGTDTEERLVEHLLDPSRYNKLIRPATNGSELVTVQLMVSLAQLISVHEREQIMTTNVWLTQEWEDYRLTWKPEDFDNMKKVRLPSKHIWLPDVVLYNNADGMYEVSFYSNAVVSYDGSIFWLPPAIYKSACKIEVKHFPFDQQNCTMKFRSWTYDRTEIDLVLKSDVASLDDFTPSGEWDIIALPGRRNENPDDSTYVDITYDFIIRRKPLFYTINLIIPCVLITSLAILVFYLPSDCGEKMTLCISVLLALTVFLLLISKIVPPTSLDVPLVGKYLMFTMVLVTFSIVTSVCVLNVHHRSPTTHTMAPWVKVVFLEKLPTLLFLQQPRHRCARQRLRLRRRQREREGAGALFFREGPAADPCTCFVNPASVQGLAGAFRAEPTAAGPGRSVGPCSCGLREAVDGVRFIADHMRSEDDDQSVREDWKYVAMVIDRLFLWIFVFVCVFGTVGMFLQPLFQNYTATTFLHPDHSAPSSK

[11] = target: Neuronal acetylcholine receptor; alpha4/beta2 (Rattus norvegicus) (UniProt P09483+P12390); assay: Activation of rat alpha4beta2 nAChR expressed in HEK293 cells assessed as potentiation of acetylcholine-induced current by whole cell patch clamp; type: cell-based
Summary of the method: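 Whole-cell patch-clamp with fast-flow perfusion under physiological ionic conditions; acetylcholine as agonist, holding potential −80 mV; compound also applied alone to check for evoked inward currents.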

[12] = target: T1, Neuronal acetylcholine receptor; alpha4/beta2; assay: Displacement of [3H]cytisine from human alpha4beta2 nAChR at =>30 uM; type: protein-complex assay

T1 sequence (P17787 whole entry): as the sequence (P17787 whole entry) above
T1 sequence (P43681 whole entry): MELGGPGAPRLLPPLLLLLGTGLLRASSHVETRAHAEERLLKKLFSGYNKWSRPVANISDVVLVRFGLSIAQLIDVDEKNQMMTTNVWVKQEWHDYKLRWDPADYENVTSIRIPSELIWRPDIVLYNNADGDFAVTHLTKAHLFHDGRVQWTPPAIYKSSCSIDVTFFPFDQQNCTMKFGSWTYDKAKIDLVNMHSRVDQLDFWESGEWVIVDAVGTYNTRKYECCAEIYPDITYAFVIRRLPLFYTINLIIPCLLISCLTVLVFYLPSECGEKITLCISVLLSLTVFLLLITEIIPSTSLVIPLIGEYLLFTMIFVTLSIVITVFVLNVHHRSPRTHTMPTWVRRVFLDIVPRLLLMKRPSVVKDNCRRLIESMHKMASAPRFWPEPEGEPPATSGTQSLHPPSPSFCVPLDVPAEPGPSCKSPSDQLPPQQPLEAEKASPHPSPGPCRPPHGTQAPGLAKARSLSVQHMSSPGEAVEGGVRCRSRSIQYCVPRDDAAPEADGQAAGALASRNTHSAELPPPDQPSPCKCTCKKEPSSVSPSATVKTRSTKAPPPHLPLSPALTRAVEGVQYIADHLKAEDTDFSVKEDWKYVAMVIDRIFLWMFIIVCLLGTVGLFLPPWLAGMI

Efficacy [1] [%] | EC50 [2] [nM] | SMILES | other results
16 | 4600 | c1nn(C2CCNCC2)cc1-c1cc(C2CCCCC2)no1 | 
50 | 200 | Clc1cnccc1-c1cc(-c2cnn(C3CCNCC3)c2)on1 | 
56 | 220 | Fc1ccc(-c2cc(-c3cnn(C4CCNCC4)c3)on2)c(Cl)c1 | 
31 | 1200 | Cc1c(-c2cc(-c3ccccc3)no2)cnn1C1CCNCC1 | 
47 | 230 | Fc1cccc(-c2cc(-c3cnn(C4CCNCC4)c3)on2)c1Cl | 
66 | 6 | Cc1c(-c2cc(-c3c(F)cccc3Cl)no2)cnn1C1CCNCC1 | 
63 | 33 | Clc1ccccc1-c1cc(-c2cnc(C3CCNCC3)s2)on1 | concentration at 1 h [3]: 300 nM; concentration at 1 h [4]: 21 nM; concentration at 1 h [5]: 8500 nM
 | > 100000 | c1ccc(-c2cc(-c3cnn(C4CCNCC4)c3)on2)cc1 | 
19 | 1300 | Cc1cc(-c2cnn(C3CCNCC3)c2)on1 | 
41 | 350 | CN(Cc1cc(-c2ccccc2Cl)no1)C(=O)C1CCNCC1 | EC50 [6]: > 100000 nM; EC50 [7]: > 100000 nM
38 | 120 | Clc1ccccc1-c1cc(-c2cnn(C3CCNCC3)c2)on1 | EC50 [6]: > 100000 nM; EC50 [7]: > 100000 nM
68 | 34 | Cn1c(-c2cc(-c3c(F)cccc3Cl)no2)cnc1C1(F)CCNCC1 | efflux ratio [8]: 1
60 | 48 | Fc1cccc(Cl)c1-c1cc(-c2cnn(C3CCNCC3)c2)on1 | 
29 | 270 | Fc1ccc(Cl)c(-c2cc(-c3cnn(C4CCNCC4)c3)on2)c1 | 
87 | 3 | CCn1c(-c2cc(-c3c(F)cccc3Cl)no2)cnc1C1CCNCC1 | efflux ratio [8]: > 10
74 | 3 | CCn1c(-c2cc(-c3c(F)cccc3Cl)no2)cnc1C1(F)CCNCC1 | concentration at 1 h [3]: 600 nM; efflux ratio [8]: 1; concentration at 1 h [4]: 29 nM; concentration at 1 h [5]: 6500 nM
71 | 18 | Cc1c(-c2cc(-c3ccccc3Cl)no2)cnn1C1CCNCC1 | EC50 [9]: > 100000 nM; EC50 [10]: 20 nM; Activity [11]: Active; concentration at 1 h [3]: 610 nM; Activity [12]: inactive; concentration at 1 h [4]: 130 nM; concentration at 1 h [5]: 5200 nM
42 | 130 | Clc1sccc1-c1cc(-c2cnn(C3CCNCC3)c2)on1 | 
73 | 410 | Clc1cccc(Cl)c1-c1cc(-c2cnn(C3CCNCC3)c2)on1 | 
71 | 12 | Cn1c(-c2cc(-c3c(F)cccc3Cl)no2)cnc1C1CCNCC1 | efflux ratio [8]: > 10
